The text below walks through data of ChEMBL document CHEMBL4011632, “Design, Synthesis, and Evaluation of Thiazolidine-2,4-dione Derivatives as a Novel Class of Glutaminase Inhibitors” (J Med Chem, 2017).

The structures appear in SMILES notation. Calls of active or inactive are those of the source. No cut-off for these calls is given here.

Data set [1] can be described thus: Tmax in Sprague-Dawley rat at 10 mg/kg, po by HPLC-MS analysis. The class given is ADME, organism-based. To be noted: in vivo. The procedure, abridged:
(§1)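 Male rats (330−380 g, 9−10 weeks old), jugular-vein cannulated 1 day before dosing, n = 3. Dosed iv in DMA/PEG400 (20%/80%, v/v) or po in 1% CMC/0.5% Tween-80. Blood (100 μL) drawn at 0, 2 min, 5 min (iv only), 15 and 30 min, and 1, 2, 4, 6, 8 and 24 h. Plasma measured by LC-MS/MS; parameters from noncompartmental analysis.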

The nature of data set [2]: Terminal half life in Sprague-Dawley rat at 2 mg/kg, iv by HPLC-MS analysis. Type of data set: ADME, organism-based. To be noted: in vivo, read-out: beta t1/2 (converted). The method in brief:
as §1

Data set [3] is described as follows: Inhibition of recombinant human His-tagged KGA S384A mutant expressed in Escherichia coli BL21(DE3)pLysS using glutamine substrate preincubated for 10 mins followed by substrate addition measured after 60 mins.
Data set [4] is described as follows: Cmax in Sprague-Dawley rat at 10 mg/kg, po by HPLC-MS analysis. Type of data set: ADME, organism-based. To be noted: in vivo. Also on record: dose 10 mg/kg, route oral. The procedure, abridged:
as §1

In data set [5] the test system is ASPC1. Put plainly: Antitumor activity against human Aspc-1 cells xenografted in Balb/cAnN.Cg-Foxn1nu/CrlNarl mouse assessed as tumor growth inhibition at 25 mg/kg, ip once daily administered for 5 days followed by 2 days without dosing for 43 days relative to control. The class given is functional. To be noted: read-out: TGI. The procedure, abridged: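 Male nude mice (7−8 weeks, 18−22 g) received 4.5 × 10^6 AsPC-1 cells sc in the right flank, in HBSS mixed 1:1 with Matrigel. Mice were randomized once mean tumor reached ~100 mm3 (day 1). Dosing was ip once daily, 5 days on/2 days off, with 2% DMSO/PBS as vehicle. Tumors were measured twice weekly, V = ab²/2. %TGI = [1 − ((Tt − T0)/(Ct − C0))] × 100 from median volumes; Student's t test.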
Background: In xenograft studies the graft and the host belong to different species.

Data set [6] is described as follows: AUC (0 to infinity) in Sprague-Dawley rat at 10 mg/kg, po by HPLC-MS analysis. The class given is ADME, organism-based. Also on record: dose 10 mg/kg, time infinity, route oral. To be noted: in vivo. The method in brief:
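Male rats (330−380 g, 9−10 weeks old), jugular-vein cannulated 1 day before dosing, n = 3. Oral dose given in 1% CMC/0.5% Tween-80. Blood (100 μL) taken via cannula at 0, 15 and 30 min and 1, 2, 4, 6, 8 and 24 h, kept on ice. Plasma analysed by HPLC−tandem MS. Parameters from noncompartmental analysis.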

For data set [7], the system named is ASPC1. The data set is described as follows: Anticlonogenic activity against human Aspc-1 cells at 10 uM after 21 days by crystal violet staining based assay relative to control. The class given is functional. To be noted: ASPC1, 504 h. The procedure, abridged: (§2)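 Anchorage-dependent colony formation: AsPC-1 cells seeded at 1000 cells/well in six-well plates and treated with compound. Colony formation is expressed as percent of vehicle treatment. Mean ± SD from at least three independent experiments, each in duplicate.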

A short description of data set [8]: Inhibition of recombinant human His-tagged KGA K507A mutant expressed in Escherichia coli BL21(DE3)pLysS using glutamine substrate preincubated for 10 mins followed by substrate addition measured after 60 mins.
For data set [9], the system named is MDA-MB-231. Put plainly: Growth inhibition of human MDA-MB-231 cells after 72 hrs by MTS assay. Type of data set: functional, cell-based. To be noted: MDA-MB-231, 72 h. The procedure, abridged:
(§3)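 Growth inhibition by MTS viability read-out. Cells seeded in 96-well plates at 4000/well (AsPC-1) or 8500/well (MDA-MB-231). Mean ± SD from at least three independent experiments, each in duplicate.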
(Formazan colour is commonly taken as a measure of viable cells.)

The subject of data set [10] is ASPC1. Put plainly: Anticlonogenic activity against human Aspc-1 cells at 2 uM after 21 days by crystal violet staining based assay relative to control. The class given is functional. To be noted: ASPC1, 504 h. The method in brief:
as §2

Data set [11] in a line: Inhibition of recombinant human His-tagged KGA R387L mutant expressed in Escherichia coli BL21(DE3)pLysS using glutamine substrate preincubated for 10 mins followed by substrate addition measured after 60 mins.
Data set [12] can be described thus: Inhibition of recombinant human His-tagged KGA R387A mutant expressed in Escherichia coli BL21(DE3)pLysS using glutamine substrate preincubated for 10 mins followed by substrate addition measured after 60 mins.
Data set [13] can be described thus: Terminal half life in Sprague-Dawley rat at 10 mg/kg, po by HPLC-MS analysis. The class given is ADME, organism-based. To be noted: in vivo, read-out: beta t1/2 (converted). The procedure, abridged: as §1
Data set [14] has as its target T1, Glutaminase liver isoform, mitochondrial (Homo sapiens) (UniProt Q9UI32).
T1 sequence (whole entry): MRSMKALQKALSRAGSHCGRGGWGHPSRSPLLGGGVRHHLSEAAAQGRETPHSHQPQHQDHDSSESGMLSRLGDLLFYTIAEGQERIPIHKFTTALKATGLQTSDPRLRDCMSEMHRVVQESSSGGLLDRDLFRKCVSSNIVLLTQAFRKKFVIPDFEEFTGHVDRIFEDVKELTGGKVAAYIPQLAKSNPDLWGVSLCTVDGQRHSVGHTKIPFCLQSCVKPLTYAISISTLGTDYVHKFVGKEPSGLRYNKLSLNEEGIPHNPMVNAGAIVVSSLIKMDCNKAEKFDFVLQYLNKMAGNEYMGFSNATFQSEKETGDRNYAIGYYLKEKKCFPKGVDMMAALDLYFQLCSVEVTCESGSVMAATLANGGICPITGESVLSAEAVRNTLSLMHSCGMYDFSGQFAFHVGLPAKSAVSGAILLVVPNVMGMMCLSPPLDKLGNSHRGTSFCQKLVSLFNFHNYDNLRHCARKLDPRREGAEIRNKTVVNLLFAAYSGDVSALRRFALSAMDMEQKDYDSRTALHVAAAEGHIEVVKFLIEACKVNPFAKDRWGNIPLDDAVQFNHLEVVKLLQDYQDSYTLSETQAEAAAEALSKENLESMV
Put plainly: Inhibition of human GLS2 in GLS1 deficient human Aspc-1 cells assessed as decrease in cellular glutamate production at 3.13 to 100 uM after 4 hrs by amplex red glutamic acid assay. The method in brief: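 GLS-knockout AsPC-1 cells made with GLS-KO ZFN mRNA, single-cell cloned, and grown in glutamine-free RPMI 1640 with 10% FBS. Cells seeded at 30 000/well and grown 24 h at 37 °C. Treated 4 h with 1% DMSO vehicle or 3.13−100 μM inhibitor, washed with PBS, and lysed in NP-40 buffer (4 °C, 20 min). Lysate glutamate measured by Amplex Red. Three independent experiments in duplicate.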

Data set [15] can be described thus: Oral bioavailability in Sprague-Dawley rat at 10 mg/kg by HPLC-MS analysis. Type of data set: ADME, organism-based. To be noted: in vivo. The procedure, abridged: as §1
Data set [16] is described as follows: AUC (0 to infinity) in Sprague-Dawley rat at 2 mg/kg, iv by HPLC-MS analysis. The class given is ADME, organism-based. On the set-up: dose 2 mg/kg, route intravenous, time infinity. To be noted: in vivo. The method in brief:
as §1

The test system of data set [17] is ASPC1. The data set is described as follows: Growth inhibition of human Aspc-1 cells after 72 hrs by MTS assay. To be noted: ASPC1, 72 h. The class given is functional, cell-based. The procedure, abridged:
as §3

A short description of data set [18]: Volume of distribution at steady state in Sprague-Dawley rat at 2 mg/kg, iv by HPLC-MS analysis. To be noted: in vivo, read-out: Vdss. Type of data set: ADME, organism-based. The method in brief: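 Male rats (330−380 g, 9−10 weeks old), quarantined 1 week, jugular-vein cannula implanted 1 day before dosing; n = 3. Single iv dose in DMA/PEG400 (20%/80%, v/v). Blood (100 μL) was drawn via cannula at 0, 2, 5, 15, 30 min and 1, 2, 4, 6, 8, 24 h and kept on ice. Plasma was analysed by HPLC−MS/MS. Vss came from noncompartmental analysis.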

Data set [19] concerns ASPC1. The data set is described as follows: Synergistic cytotoxicity against human Aspc-1 cells assessed as reduction in cell viability at ED50 in presence of doxorubicin by MTS assay. The class given is functional. The method in brief:
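AsPC-1 cells treated with compound combinations and viability read by MTS. Combination index at ED50, ED75 and ED90 calculated by the Chou−Talalay method. CI = 1 additive, <1 synergism, >1 antagonism. Representative of three independent experiments.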

A word on the Tmax: it is the time at which the peak concentration occurs. Broadly, the IC50 is the concentration that gives 50% inhibition. The Cmax is the peak of the concentration-time curve. The term AUC(0-inf) denotes total exposure, with the tail of the curve extrapolated. The low end stands for low exposure, the high end for high exposure. As a reminder, the inhibition is the percentage by which the read-out fell short of the control. As usually defined, the bioavailability is dose-corrected exposure relative to a reference, in per cent. A high value points to good availability.

For the compound `O=C(Cc1ccccc1)Nc1nnc(CCSCCc2nnc(NC(=O)Cc3ccccc3)s2)s1`, in data set [1], the Tmax was determined as 0.7 h. Besides, the results for the half-life in data set [2] and in data set [13] were 5.3 h and 2 h, respectively. The 50% inhibitory concentration (IC50) came out at 65 nM in data set [3]; 66 nM in data set [8]; 6800 nM in data set [9]; 345 nM in data set [11]; 63 nM in data set [12]; 10200 nM in data set [17]. In [4], this compound had a maximum concentration (Cmax) of 40 ng/mL. Moreover, the inhibition in vivo at 25 mg/kg in [5] was 55%. The AUC(0-inf) in [6] was determined as 73 ng·h/mL; in data set [16], 636 ng·h/mL. Besides, 10 µM produced 98% inhibition in [7]. Moreover, testing at 2 µM in [10] gave an inhibition of 41%. The inhibition result in [14] was “inactive”. Besides, in data set [15], the bioavailability worked out at 2%. In data set [18], the Vd is 8.8 L/kg. Further, the CI in [19] is reported as 0.45 - 0.68.
